ChEMBL document CHEMBL1136741, “Role of the glycopeptide framework in the antibacterial activity of hydrophobic derivatives of glycopeptide antibiotics” (2003)
≈ marks a conversion by molar mass, not a printed value.

Columns and labels:
[1] = system: Enterococcus faecium; assay: Antibacterial activity against glycopeptide resistant Enterococcus faecium 569 strain; type: functional
In short: (§1)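 MIC by broth microdilution in Mueller Hinton broth following NCCLS procedures. Compounds were dissolved in 10% DMSO in water, then diluted in broth. Final DMSO was 1.28% at 128 µg/mL antibiotic down to 0.0013% at 0.13 µg/mL. Repeat determinations were usually identical and always within 2-fold.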

[2] = system: Enterococcus faecium; assay: Antibacterial activity against glycopeptide susceptible Enterococcus faecium 568 strain; type: functional
In short: (§2)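 MIC by broth microdilution in Mueller Hinton broth following NCCLS procedures. Compounds dissolved in 10% DMSO in water, then diluted in broth; test range 128 to 0.13 µg/mL, final DMSO 1.28% to 0.0013% accordingly. Repeat determinations usually identical and always within 2-fold. Strain 533 is a clinical isolate; strain 602 is a clinical S. haemoliticus isolate.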

[3] = system: Enterococcus faecalis; assay: Antibacterial activity against glycopeptide resistant Enterococcus faecalis 560 strain; type: functional; in short: as §1
[4] = system: Enterococcus faecalis; assay: Antibacterial activity against glycopeptide susceptible Enterococcus faecalis 559 strain; type: functional; in short: as §2
[5] = system: Staphylococcus aureus; assay: Antibacterial activity against glycopeptide intermediate resistant Staphylococcus aureus 3797 strain; type: functional; in short: as §1
[6] = system: Staphylococcus aureus; assay: Antibacterial activity against glycopeptide intermediate resistant Staphylococcus aureus 3798 strain; type: functional; in short: as §1
[7] = system: Staphylococcus epidermidis; assay: Antibacterial activity against Staphylococcus epidermis 533 strain; type: functional
[8] = system: Staphylococcus haemolyticus; assay: Antibacterial activity against Staphylococcus haemolyticus 602 strain

| SMILES | MIC [1] [µg/mL] | MIC [2] [µg/mL] | MIC [3] [µg/mL] | MIC [4] [µg/mL] | MIC [5] [µg/mL] | MIC [6] [µg/mL] | MIC [7] [µg/mL] | MIC [8] [µg/mL] |
| --- | --- | --- | --- | --- | --- | --- | --- | --- |
| CN[C@H](CC(C)C)C(=O)N[C@H]1C(=O)N[C@@H](CC(N)=O)C(=O)N[C@H]2C(=O)N[C@H]3C(=O)N[C@H](C(=O)N[C@H](C(=O)NCc4ccc(-c5ccc(Cl)cc5)cc4)c4cc(O)cc(O)c4-c4cc3ccc4O)[C@H](O[C@H]3C[C@](C)(N)[C@@H](O)[C@H](C)O3)c3ccc(cc3)Oc3cc2cc(c3O[C@@H]2O[C@H](CO)[C@@H](O)[C@H](O)[C@H]2O[C@H]2C[C@](C)(N)[C@@H](O)[C@H](C)O2)Oc2ccc(cc2Cl)[C@H]1O | 4 (≈ 2.28 µM) | 1 (≈ 0.569 µM) | 4 (≈ 2.28 µM) | 2 (≈ 1.14 µM) | 4 (≈ 2.28 µM) | 4 (≈ 2.28 µM) | 2 (≈ 1.14 µM) | 1 (≈ 0.569 µM) |
| C[C@@H]1O[C@@H](O[C@H]2[C@H](Oc3c4cc5cc3Oc3ccc(cc3Cl)[C@@H](O)[C@@H](N)C(=O)N[C@@H](CC(N)=O)C(=O)N[C@H]5C(=O)N[C@H]3C(=O)N[C@H](C(=O)N[C@H](C(=O)O)c5cc(O)cc(O)c5-c5cc3ccc5O)[C@H](O[C@H]3C[C@](C)(N)[C@@H](O)[C@H](C)O3)c3ccc(cc3)O4)O[C@H](CO)[C@@H](O)[C@@H]2O)C[C@](C)(N)[C@H]1O | > 128 | 16 (≈ 11.2 µM) | > 128 | 16 (≈ 11.2 µM) | 64 (≈ 44.7 µM) | 64 (≈ 44.7 µM) | 16 (≈ 11.2 µM) | 16 (≈ 11.2 µM) |
| CCCCCCCCCCNC(=O)[C@H]1NC(=O)[C@H]2NC(=O)[C@H](NC(=O)[C@@H]3NC(=O)[C@H](CC(N)=O)NC(=O)[C@H](N)[C@H](O)c4ccc(c(Cl)c4)Oc4cc3cc(c4O[C@@H]3O[C@H](CO)[C@@H](O)[C@H](O)[C@H]3O[C@H]3C[C@](C)(N)[C@@H](O)[C@H](C)O3)Oc3ccc(cc3)[C@H]2O[C@H]2C[C@](C)(N)[C@@H](O)[C@H](C)O2)c2ccc(O)c(c2)-c2c(O)cc(O)cc21 | 2 (≈ 1.27 µM) | 2 (≈ 1.27 µM) | 4 (≈ 2.55 µM) | 2 (≈ 1.27 µM) | 4 (≈ 2.55 µM) | 8 (≈ 5.1 µM) | 0.5 (≈ 0.318 µM) | 1 (≈ 0.637 µM) |
| CCCCCCCCCCNC(=O)[C@H]1NC(=O)[C@H]2NC(=O)[C@H](NC(=O)[C@@H]3NC(=O)[C@H](CC(N)=O)NC(=O)[C@H](N)[C@H](O)c4ccc(c(Cl)c4)Oc4cc3cc(c4O)Oc3ccc(cc3)[C@H]2O)c2ccc(O)c(c2)-c2c(O)cc(O)cc21 | 64 (≈ 57.1 µM) | 64 (≈ 57.1 µM) | > 128 | 64 (≈ 57.1 µM) | 32 (≈ 28.5 µM) | 32 (≈ 28.5 µM) | 16 (≈ 14.3 µM) | 64 (≈ 57.1 µM) |
| CN[C@H](CC(C)C)C(=O)N[C@H]1C(=O)N[C@@H](CC(N)=O)C(=O)N[C@H]2C(=O)N[C@H]3C(=O)N[C@H](C(=O)N[C@H](C(=O)NCc4ccc(-c5ccc(Cl)cc5)cc4)c4cc(O)cc(O)c4-c4cc3ccc4O)[C@H](O)c3ccc(cc3)Oc3cc2cc(c3O)Oc2ccc(cc2Cl)[C@H]1O | 8 (≈ 6.11 µM) | 8 (≈ 6.11 µM) | 8 (≈ 6.11 µM) | 8 (≈ 6.11 µM) | 8 (≈ 6.11 µM) | 8 (≈ 6.11 µM) | 4 (≈ 3.06 µM) | 8 (≈ 6.11 µM) |
| CCCCCCCCCCNC(=O)[C@H]1NC(=O)[C@H]2NC(=O)[C@H](NC(=O)[C@@H]3NC(=O)[C@H](CC(N)=O)NC(=O)[C@H](NC(=O)[C@@H](CC(C)C)NC)[C@H](O)c4ccc(c(Cl)c4)Oc4cc3cc(c4O[C@@H]3O[C@H](CO)[C@@H](O)[C@H](O)[C@H]3O[C@H]3C[C@](C)(N)[C@@H](O)[C@H](C)O3)Oc3ccc(cc3)[C@H]2O[C@H]2C[C@](C)(N)[C@@H](O)[C@H](C)O2)c2ccc(O)c(c2)-c2c(O)cc(O)cc21 | 2 (≈ 1.18 µM) | 0.5 (≈ 0.295 µM) | 4 (≈ 2.36 µM) | 1 (≈ 0.589 µM) | 4 (≈ 2.36 µM) | 4 (≈ 2.36 µM) | 0.13 (≈ 0.0766 µM) | 0.13 (≈ 0.0766 µM) |
| NC(=O)C[C@@H]1NC(=O)[C@H](N)[C@H](O)c2ccc(c(Cl)c2)Oc2cc3cc(c2O)Oc2ccc(cc2)[C@@H](O)[C@@H]2NC(=O)[C@H](NC(=O)[C@@H]3NC1=O)c1ccc(O)c(c1)-c1c(O)cc(O)cc1[C@@H](C(=O)NCc1ccc(-c3ccc(Cl)cc3)cc1)NC2=O | 64 (≈ 54.1 µM) | 32 (≈ 27.1 µM) | 64 (≈ 54.1 µM) | 64 (≈ 54.1 µM) | 64 (≈ 54.1 µM) | 64 (≈ 54.1 µM) | 32 (≈ 27.1 µM) | 64 (≈ 54.1 µM) |
| CN[C@H](CC(C)C)C(=O)N[C@H]1C(=O)N[C@@H](CC(N)=O)C(=O)N[C@H]2C(=O)N[C@H]3C(=O)N[C@H](C(=O)N[C@H](C(=O)O)c4cc(O)cc(O)c4-c4cc3ccc4O)[C@H](O)c3ccc(cc3)Oc3cc2cc(c3O)Oc2ccc(cc2Cl)[C@H]1O [EREMOMYCIN AGLYCON] | > 128 | 32 (≈ 28.8 µM) | > 128 | 16 (≈ 14.4 µM) | > 64 | > 64 | 32 (≈ 28.8 µM) | 16 (≈ 14.4 µM) |
| CN[C@H](CC(C)C)C(=O)N[C@H]1C(=O)N[C@@H](CC(N)=O)C(=O)N[C@H]2C(=O)N[C@H]3C(=O)N[C@H](C(=O)N[C@H](C(=O)O)c4cc(O)cc(O)c4-c4cc3ccc4O)[C@H](O)c3ccc(c(Cl)c3)Oc3cc2cc(c3O[C@@H]2O[C@H](CO)[C@@H](O)[C@H](O)[C@H]2O[C@H]2C[C@](C)(N)[C@H](O)[C@H](C)O2)Oc2ccc(cc2Cl)[C@H]1O [VANCOMYCIN] | > 128 | – | > 128 | 1 (≈ 0.69 µM) | 16 (≈ 11 µM) | 8 (≈ 5.52 µM) | – | – |
